Measurements taken from ChEMBL document CHEMBL5724801, “EUbOPEN Chemogenomics Library - Multiplex” (2024).
Values joined by “and” are separate entries in the source; they are usually repeats but may differ in a detail not shown here. Equal entries are not always repeated.

The compounds below were run on HEK-293T (assay: Multiplex assay against HEK293T). Details: human, 12 h, 1 µM, compound concentration 1 uM.
Assay type: toxicity, cell-based
In short: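 Cells stained live at seeding with Hoechst33342, BioTracker Green Microtubule Cytoskeleton Dye, MitoTracker Red and Annexin V Alexa Fluor 680 were imaged on a CQ1 microscope at 37°C and 5% CO2 after compound addition. Their classification by CellPathfinder machine-learning gating ran from Hoechst high-intensity objects versus normal cells, to healthy, pyknosed or fragmented nuclei among normal cells, to mitotic or apoptotic among pyknosed cells. Tubulin, mitochondrial-mass and membrane-permeability phenotypes are per cents of healthy-nucleus cells.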

| SMILES | Population Apoptotic (%) | Population Fragmented Nuclei (%) | Population Healthy Nuclei (%) | Population Hoechst High Intensity Objects (%) | Population Membrane Permeable-Phenotype (%) | Population Mitochondria Different-Phenotype (%) | Population Mitotic Cells (%) | Population Normal (%) | Population Pyknosed Nuclei (%) | Population Tubulin-Different-Phenotype (%) |
| --- | --- | --- | --- | --- | --- | --- | --- | --- | --- | --- |
| O=C1[C@H](Cc2ccc(O)cc2)N2C(=O)CCN(C(=O)NCc3ccccc3)[C@H]2CN1Cc1cccc2ccccc12 | 44% and 46% | 6% and 7% | 80% and 78% | 6% and 8% | 0% | 54% and 68% | 55% and 53% | 93% and 91% | 12% and 13% | 46% and 33% |
| Cl.c1ccc2c(c1)CCC[C@H]2Nc1nc2ccccc2[nH]1 | 12.41% and 9.85% | 1.91% and 2.52% | – | 0.95% and 0.62% | 0.58% and 0% | – | 87.59% and 90.15% | 99.05% and 99.38% | 43.63% and 83.02% | – |

Same assay, conditions: human, 12 h, 1 µM, compound concentration 1 uM

| SMILES | Total Cell Count |
| --- | --- |
| O=C1[C@H](Cc2ccc(O)cc2)N2C(=O)CCN(C(=O)NCc3ccccc3)[C@H]2CN1Cc1cccc2ccccc12 | 374 and 259 |
| Cl.c1ccc2c(c1)CCC[C@H]2Nc1nc2ccccc2[nH]1 | 317 and 160 |

Same assay, conditions: human, 12 h, 10 µM, compound concentration 10 uM

| SMILES | Population Apoptotic (%) | Population Fragmented Nuclei (%) | Population Healthy Nuclei (%) | Population Hoechst High Intensity Objects (%) | Population Membrane Permeable-Phenotype (%) | Population Mitochondria Different-Phenotype (%) | Population Mitotic Cells (%) | Population Normal (%) | Population Pyknosed Nuclei (%) | Population Tubulin-Different-Phenotype (%) |
| --- | --- | --- | --- | --- | --- | --- | --- | --- | --- | --- |
| O=C1[C@H](Cc2ccc(O)cc2)N2C(=O)CCN(C(=O)NCc3ccccc3)[C@H]2CN1Cc1cccc2ccccc12 | 68% and 60% | 5% | 74% and 82% | 11% and 14% | 0 | 90% and 93% | 31% and 40% | 88% and 85% | 20% and 11% | 76% and 67% |
| Cl.c1ccc2c(c1)CCC[C@H]2Nc1nc2ccccc2[nH]1 | 7.19% and 13.79% | 2.56% and 5.8% | – | 0.57% and 0% | 0 | – | 92.81% and 86.21% | 99.43% and 100% | 47.58% and 84.06% | – |

Same assay, conditions: human, 12 h, 10 µM, compound concentration 10 uM

| SMILES | Total Cell Count |
| --- | --- |
| O=C1[C@H](Cc2ccc(O)cc2)N2C(=O)CCN(C(=O)NCc3ccccc3)[C@H]2CN1Cc1cccc2ccccc12 | 340 and 257 |
| Cl.c1ccc2c(c1)CCC[C@H]2Nc1nc2ccccc2[nH]1 | 353 and 138 |

Same assay, conditions: human, 24 h, 1 µM, compound concentration 1 uM

| SMILES | Population Apoptotic (%) | Population Fragmented Nuclei (%) | Population Healthy Nuclei (%) | Population Hoechst High Intensity Objects (%) | Population Membrane Permeable-Phenotype (%) | Population Mitochondria Different-Phenotype (%) | Population Mitotic Cells (%) | Population Normal (%) | Population Pyknosed Nuclei (%) | Population Tubulin-Different-Phenotype (%) |
| --- | --- | --- | --- | --- | --- | --- | --- | --- | --- | --- |
| O=C1[C@H](Cc2ccc(O)cc2)N2C(=O)CCN(C(=O)NCc3ccccc3)[C@H]2CN1Cc1cccc2ccccc12 | 23% and 55% | 7% and 8% | 80% and 77% | 7% and 8% | 0% | 49% and 47% | 76% and 45% | 92% and 91% | 11% and 14% | 38% and 24% |
| Cl.c1ccc2c(c1)CCC[C@H]2Nc1nc2ccccc2[nH]1 | 15.19% and 12.5% | 2.28% and 0.59% | 64.94% and 28.82% | 0% | 1.6% and 2.04% | – | 84.81% and 87.5% | 100% | 32.78% and 70.59% | 15.97% and 10.2% |

Same assay, conditions: human, 24 h, 1 µM, compound concentration 1 uM

| SMILES | Total Cell Count |
| --- | --- |
| O=C1[C@H](Cc2ccc(O)cc2)N2C(=O)CCN(C(=O)NCc3ccccc3)[C@H]2CN1Cc1cccc2ccccc12 | 470 and 305 |
| Cl.c1ccc2c(c1)CCC[C@H]2Nc1nc2ccccc2[nH]1 | 482 and 170 |

Same assay, conditions: human, 24 h, 10 µM, compound concentration 10 uM

| SMILES | Population Apoptotic (%) | Population Fragmented Nuclei (%) | Population Healthy Nuclei (%) | Population Hoechst High Intensity Objects (%) | Population Membrane Permeable-Phenotype (%) | Population Mitochondria Different-Phenotype (%) | Population Mitotic Cells (%) | Population Normal (%) | Population Pyknosed Nuclei (%) | Population Tubulin-Different-Phenotype (%) |
| --- | --- | --- | --- | --- | --- | --- | --- | --- | --- | --- |
| O=C1[C@H](Cc2ccc(O)cc2)N2C(=O)CCN(C(=O)NCc3ccccc3)[C@H]2CN1Cc1cccc2ccccc12 | 68% and 74% | 7% and 9% | 75% and 77% | 11% and 14% | 0% | 94% and 95% | 31% and 25% | 88% and 85% | 16% and 12% | 65% and 70% |
| Cl.c1ccc2c(c1)CCC[C@H]2Nc1nc2ccccc2[nH]1 | 10.9% and 23.53% | 2.57% and 5.7% | – | 0% | 2.68% and 0% | 18.75% and 10% | 89.1% and 76.47% | 100% | 30.89% and 75.32% | 23.81% and 10% |

Same assay, conditions: human, 24 h, 10 µM, compound concentration 10 uM

| SMILES | Total Cell Count |
| --- | --- |
| O=C1[C@H](Cc2ccc(O)cc2)N2C(=O)CCN(C(=O)NCc3ccccc3)[C@H]2CN1Cc1cccc2ccccc12 | 278 and 249 |

Same assay, conditions: human, 48 h, 1 µM, compound concentration 1 uM

| SMILES | Population Apoptotic (%) | Population Fragmented Nuclei (%) | Population Healthy Nuclei (%) | Population Hoechst High Intensity Objects (%) | Population Membrane Permeable-Phenotype (%) | Population Mitochondria Different-Phenotype (%) | Population Mitotic Cells (%) | Population Normal (%) | Population Pyknosed Nuclei (%) | Population Tubulin-Different-Phenotype (%) |
| --- | --- | --- | --- | --- | --- | --- | --- | --- | --- | --- |
| O=C1[C@H](Cc2ccc(O)cc2)N2C(=O)CCN(C(=O)NCc3ccccc3)[C@H]2CN1Cc1cccc2ccccc12 | 30% and 50% | 14% and 11% | 78% and 81% | 4% and 3% | 0% | 34% and 29% | 69% and 50% | 95% and 96% | 6% and 7% | 26% and 19% |
| Cl.c1ccc2c(c1)CCC[C@H]2Nc1nc2ccccc2[nH]1 | 8.15% and 21.05% | 2.18% and 2.63% | 84.41% and 64.04% | 0% and 0.44% | 3.88% and 2.74% | 18.59% and 17.81% | 91.85% and 78.95% | 100% and 99.56% | 13.41% and 33.33% | – |

Same assay, conditions: human, 48 h, 1 µM, compound concentration 1 uM

| SMILES | Total Cell Count |
| --- | --- |
| O=C1[C@H](Cc2ccc(O)cc2)N2C(=O)CCN(C(=O)NCc3ccccc3)[C@H]2CN1Cc1cccc2ccccc12 | 730 and 472 |

Same assay, conditions: human, 48 h, 10 µM, compound concentration 10 uM

| SMILES | Population Apoptotic (%) | Population Fragmented Nuclei (%) | Population Healthy Nuclei (%) | Population Hoechst High Intensity Objects (%) | Population Membrane Permeable-Phenotype (%) | Population Mitochondria Different-Phenotype (%) | Population Mitotic Cells (%) | Population Normal (%) | Population Pyknosed Nuclei (%) | Population Tubulin-Different-Phenotype (%) |
| --- | --- | --- | --- | --- | --- | --- | --- | --- | --- | --- |
| O=C1[C@H](Cc2ccc(O)cc2)N2C(=O)CCN(C(=O)NCc3ccccc3)[C@H]2CN1Cc1cccc2ccccc12 | 71% and 57% | 8% and 11% | 79% and 73% | 10% and 20% | 0% | 94% and 88% | 28% and 42% | 89% and 79% | 11% and 14% | 63% and 72% |
| Cl.c1ccc2c(c1)CCC[C@H]2Nc1nc2ccccc2[nH]1 | – | 2.01% and 3.85% | 79.3% and 55.49% | 0.32% and 0% | 5.99% and 1.98% | 26.23% and 33.66% | 94.35% and 78.38% | 99.68% and 100% | 18.69% and 40.66% | – |

Same assay, conditions: human, 48 h, 10 µM, compound concentration 10 uM

| SMILES | Total Cell Count |
| --- | --- |
| O=C1[C@H](Cc2ccc(O)cc2)N2C(=O)CCN(C(=O)NCc3ccccc3)[C@H]2CN1Cc1cccc2ccccc12 | 297 and 232 |
